Experimental data: ChEMBL document CHEMBL1127427, “Effect of molecular manipulation on the estrogenic activity of a brain-targeting estradiol chemical delivery system” (J Med Chem, 1994)

Key:
[1] = species on record: Rattus norvegicus; test: Compound was tested in male rats for its effect on the seminal vesicle weight; format: functional; parameters: concentration or dose not given beside the values
In short: (§1)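 Adult male Sprague-Dawley rats (175–200 g) received a single iv tail-vein dose of 0.025 mmol/kg (equal to 5 mg/kg E2-CDS) or DMSO vehicle (0.5 mL/kg). Weighed daily for 14 days. Euthanized at day 14; organ excised and weighed. Expressed as mg per 100 g body weight, mean ± SEM, n=6.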

[2] = Compound was evaluated for oxidation rate constant in brain homogenate; format: ADME, tissue-based
In short: (§2)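 Male Sprague-Dawley rats were PBS-perfused and their organs homogenized in PBS: brain 2% w/v, liver 1.0% w/v. Compound loss followed by the fall in 360 nm absorbance. Pseudo-first-order rate constant taken from log(A360) versus time. Triplicate runs; half-life given as mean ± SEM.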

[3] = Compound was evaluated for first order half-life in liver homogenate.; format: ADME, tissue-based; in short: as §2
[4] = species on record: Rattus norvegicus; test: Compound is tested in male rats for its effect on the pituitary weight; format: functional; parameters: concentration or dose not given beside the values; in short: as §1
[5] = Compound was evaluated for first order half-life in brain homogenate.; format: ADME, tissue-based; in short: as §2
[6] = species on record: Rattus norvegicus; test: Compound is tested in male rats for its effect on the prostate weight; format: functional, Prostate gland; parameters: concentration or dose not given beside the values; in short: as §1
[7] = Compound was evaluated for oxidation rate constant in liver homogenate; format: ADME, tissue-based; conditions: tissue homogenate; in short: as §2
[8] = system: Rattus norvegicus; test: Compound is evaluated for effect on serum estradiol, 14 days subsequent to a single intravenous dose determined by means of a radioimmunoassay; format: functional, organism-based
In short: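 Adult male Sprague-Dawley rats (175–200 g), conscious and restrained, given a single tail-vein iv injection of 0.025 mmol/kg (equal to 5 mg/kg E2-CDS) or DMSO vehicle (0.5 mL/kg). Serum taken at day 14. Estradiol measured in duplicate by Coat-a-Count RIA. Antibody cross-reactivity with E2-Q+ <0.1%; detection limit 10 pg/mL. Mean ± SEM.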

Row | k [2] | half-life [3] | half-life [5] | k [7] | SMILES | Activity [1] | Activity [4] | Activity [6] | Concentration [8]
1 | 0.00567 min⁻¹ | 0.483 h | 2.05 h | 0.0242 min⁻¹ | C[C@]12CC[C@@H]3c4ccc(O)cc4CC[C@H]3[C@@H]1CC[C@@H]2OC(=O)C1=CN(CCCO)C=CC1 | 106.49% | 4.6% | 75.22% | 44.3 pg/mL
2 | 0.00353 min⁻¹ | 0.367 h | 3.3 h | 0.0323 min⁻¹ | CCN1C=CCC(C(=O)O[C@H]2CC[C@H]3[C@@H]4CCc5cc(O)ccc5[C@H]4CC[C@]23C)=C1 | 70.75% | 6.17% | 32.06% | 37.7 pg/mL
3 |  |  |  |  | C[C@]12CC[C@@H]3c4ccc(O)cc4CC[C@H]3[C@@H]1CC[C@@H]2O [ESTRADIOL] | 107.36% | 3.88% | 62.26% | 22.2 pg/mL
4 | 0.00611 min⁻¹ | 0.633 h | 1.9 h | 0.0183 min⁻¹ | C[C@]12CC[C@@H]3c4ccc(O)cc4CC[C@H]3[C@@H]1CC[C@@H]2OC(=O)C1=CN(CC2CC2)C=CC1 | 97.29% | 4.4% | 54.31% | 40.4 pg/mL
5 | 0.00736 min⁻¹ | 0.867 h | 1.57 h | 0.0153 min⁻¹ | CCCN1C=CCC(C(=O)O[C@H]2CC[C@H]3[C@@H]4CCc5cc(O)ccc5[C@H]4CC[C@]23C)=C1 | 85.97% | 5.32% | 46.4% | 42.9 pg/mL
6 | 0.00238 min⁻¹ | 1.32 h | 4.8 h | 0.00892 min⁻¹ | C[C@]12CC[C@@H]3c4ccc(O)cc4CC[C@H]3[C@@H]1CC[C@@H]2OC(=O)C1=CN(Cc2ccccc2)C=CC1 | 97.43% | 4.86% | 67.38% | 42 pg/mL
7 | 0.0058 min⁻¹ | 0.433 h | 2 h | 0.0263 min⁻¹ | CC(C)N1C=CCC(C(=O)O[C@H]2CC[C@H]3[C@@H]4CCc5cc(O)ccc5[C@H]4CC[C@]23C)=C1 | 104.62% | 4.86% | 68.64% | 43.6 pg/mL
8 | 0.00268 min⁻¹ | 0.933 h | 4.32 h | 0.0123 min⁻¹ | CCCCCCN1C=CCC(C(=O)O[C@H]2CC[C@H]3[C@@H]4CCc5cc(O)ccc5[C@H]4CC[C@]23C)=C1 | 95.66% | 5.28% | 66.26% | 37.4 pg/mL

Row | SMILES | k [2] | half-life [3] | half-life [5] | k [7] | Activity [1] | Activity [4] | Activity [6] | Concentration [8]
9 | CN1C=CCC(C(=O)O[C@H]2CC[C@H]3[C@@H]4CCc5cc(O)ccc5[C@H]4CC[C@]23C)=C1 | 0.00577 min⁻¹ | 0.533 h | 2.02 h | 0.0815 min⁻¹ | 68.15% | 6.46% | 35.75% | 53 pg/mL
